Entries after “also recorded” stand apart in the source; their conditions may differ.
Experiments:
[1] = molecular target: T1, TRPML3 (Homo sapiens, UniProt Q8TDD5); type: cell-based; conditions: HEK293, read-out: Max % Activation (TRPML3)
T1 sequence (Q8TDD5 1-553): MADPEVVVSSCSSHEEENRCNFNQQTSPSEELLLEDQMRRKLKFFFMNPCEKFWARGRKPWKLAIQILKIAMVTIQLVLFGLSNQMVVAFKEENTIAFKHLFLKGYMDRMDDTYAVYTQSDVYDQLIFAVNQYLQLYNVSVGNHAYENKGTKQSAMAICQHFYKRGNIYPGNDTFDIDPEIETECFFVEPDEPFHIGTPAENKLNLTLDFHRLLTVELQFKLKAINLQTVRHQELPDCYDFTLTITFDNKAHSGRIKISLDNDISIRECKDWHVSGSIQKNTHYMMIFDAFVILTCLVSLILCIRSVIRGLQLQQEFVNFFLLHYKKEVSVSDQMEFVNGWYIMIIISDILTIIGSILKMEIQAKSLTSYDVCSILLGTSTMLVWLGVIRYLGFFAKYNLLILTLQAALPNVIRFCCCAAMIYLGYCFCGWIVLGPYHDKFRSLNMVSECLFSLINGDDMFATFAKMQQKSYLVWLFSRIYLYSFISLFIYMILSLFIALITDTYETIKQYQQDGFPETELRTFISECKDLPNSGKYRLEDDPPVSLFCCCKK
Procedure, shortened: (§1)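 HEK293 lines stably expressed YFP-fused human TRPML3 or zebrafish TRPN1 (G418 0.8 mg/ml, twice subcloned) and were plated at 1,500 cells/well for 23 h at 37 °C. After Fluo-8 loading (1 h 37 °C, 30 min RT), a 5 s basal read and 120 s post-addition read were taken. Max/basal ratios were normalized to DMSO and carbachol (87 µM).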

[2] = molecular target: danio rerio TRPN1 (Danio rerio, UniProt Q7T1G6); type: cell-based; conditions: for Emax: HEK293, read-out: Max % Activation (Control); for activity against TRPN1: compounds tested from powders
Procedure, shortened: as §1

[3] = molecular target: T1, TRPML3; assay: Fura-2 calcium imaging, HEK293 cells transiently expressing TRPML3; type: cell-based; conditions: for ⊗F340/F380 (TRPML3): 10 µM compound, mean ±SEM (n≥3); for kinetics of intracellular calcium increase: TRPML3-transfected HEK293 cells
Procedure, shortened: (§2)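 HEK293 cells were transiently transfected (Genejammer) with the human channel construct or YFP control and measured 24 h later. Cells on glass coverslips were loaded with 4 µM fura-2-AM in bath solution (mM: 138 NaCl, 6 KCl, 2 MgCl2, 2 CaCl2, 10 HEPES, 5.5 D-glucose; pH 7.4). Compounds were applied at 10 µM and the F340/F380 ratio recorded. Values are mean ± SEM, n≥3.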

[4] = test system: YFP-expressing HEK293 cells; assay: Fura-2 calcium imaging, YFP-expressing HEK293 cells; type: cell-based; conditions: mean ±SEM (n≥3)
Procedure, shortened: as §2

[5] = molecular target: T1, TRPML3; assay: Whole-cell patch-clamp, HEK293 cells transiently transfected with TRPML3; type: cell-based; conditions: for nA/pF (-80 mV) (TRPML3): current density at −80 mV, 10 µM in standard bath solution, mean ±SEM (n≥3); for average current density relative to constitutively active TRPML3 A419P: whole-cell, −80 mV
Procedure, shortened: (§3)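 Whole-cell patch clamp was done on HEK293 cells 24 h after transient transfection with human TRPML3 or YFP; constitutively active TRPML3(A419P) cells served as positive control. Bath solution (mM): 138 NaCl, 5.4 KCl, 2 MgCl2, 2 CaCl2, 10 HEPES, 10 d-glucose; pH 7.4. Pipette solution (mM): 140 CsCl, 10 HEPES, 3 ATP-Na, 1 BAPTA, 2 MgCl2; pH 7.2. Compounds at 10 µM were perfused. Capacitance-normalized current at −80 mV is reported as mean ± SEM, n≥3.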

[6] = molecular target: T2, TRPML2 (Homo sapiens, UniProt Q8IZK6); assay: Fura-2 calcium imaging, HEK293 cells expressing TRPML2; type: cell-based; conditions: 10 µM
T2 sequence (Q8IZK6 1-566): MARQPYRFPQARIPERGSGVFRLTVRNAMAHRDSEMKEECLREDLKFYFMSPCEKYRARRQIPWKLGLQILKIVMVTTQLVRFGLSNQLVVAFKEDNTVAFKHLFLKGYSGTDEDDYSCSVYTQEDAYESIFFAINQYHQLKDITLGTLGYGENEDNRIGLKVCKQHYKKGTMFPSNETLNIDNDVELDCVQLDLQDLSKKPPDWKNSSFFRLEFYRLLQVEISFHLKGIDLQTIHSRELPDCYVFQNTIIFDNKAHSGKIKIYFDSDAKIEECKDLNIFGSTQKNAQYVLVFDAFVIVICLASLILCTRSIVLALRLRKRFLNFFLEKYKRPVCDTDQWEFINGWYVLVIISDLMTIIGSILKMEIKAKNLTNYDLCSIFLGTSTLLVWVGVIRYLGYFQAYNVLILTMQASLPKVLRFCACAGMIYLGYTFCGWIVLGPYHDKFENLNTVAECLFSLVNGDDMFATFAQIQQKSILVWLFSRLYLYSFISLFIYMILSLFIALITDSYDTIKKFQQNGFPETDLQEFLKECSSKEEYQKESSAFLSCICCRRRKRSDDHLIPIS
Procedure, shortened: as §2

[7] = test system: YFP-expressing HEK293 cells; assay: Whole-cell patch-clamp, YFP-expressing HEK293 cells; type: cell-based; conditions: current density at −80 mV, mean ±SEM (n≥3)
Procedure, shortened: as §3

[8] = molecular target: TRPML1(NC) (Homo sapiens, UniProt Q9GZU1); assay: Fura-2 calcium imaging, HEK293 cells expressing TRPML1; type: cell-based; conditions: 10 µM, plasma membrane-localized TRPML1 variant
Procedure, shortened: as §2

[9] = molecular target: T1, TRPML3; assay: Excised; type: cell-based; conditions: patches held at −80 mV
[10] = molecular target: T1, TRPML3; assay: Whole-cell patch-clamp with intracellular application; type: cell-based
[11] = molecular target: T3, TRPML3 coexpressed with TRPML1 (Homo sapiens, UniProt Q8TDD5); assay: Calcium imaging, HEK293 cells coexpressing TRPML3 with TRPML1; type: cell-based; conditions: 10 µM
T3 sequence (Q8TDD5 1-553): T1 sequence (Q8TDD5 1-553)
Procedure, shortened: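 Human TRPML3 and TRPML1 were transiently coexpressed in HEK293 cells (Genejammer) and imaged 24 h post-transfection. Cells on glass coverslips were loaded with 4 μM fura-2-AM in bath solution (mM: 138 NaCl, 6 KCl, 2 MgCl₂, 2 CaCl₂, 10 HEPES, 5.5 D-glucose, pH 7.4) and read on a monochromator imaging system. Test compound was 10 μM. Mean ± SEM, n≥3 independent experiments, 20–30 cells each.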

[12] = test system: TRPML3; type: cell-based; conditions: 10 µM compound; ELS 2 mM Na+, 150 mM K+
Procedure, shortened: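 Whole-cell recordings used HEK293 cells expressing TRPML3 with 100% series-resistance compensation. Pipette solution (mM): 140 CsCl, 10 HEPES, 3 ATP-Na, 1 BAPTA, 2 MgCl2; pH 7.2. Compound at 10 µM was perfused in endolymph-like solution (mM: 2 NaCl, 150 KCl, 0.25 CaCl2, 10 HEPES, 10 glucose; pH 7.4) or in standard bath. Inward current at −80 mV was normalized to capacitance.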

[13] = molecular target: T4, TRPML3 coexpressed with dynamin (Homo sapiens, UniProt Q8TDD5); assay: Calcium imaging, HEK293 cells coexpressing wild type dynamin with TRPML3; type: cell-based; conditions: compared to control experiments
T4 sequence (Q8TDD5 1-553): T1 sequence (Q8TDD5 1-553)
Procedure, shortened: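 HEK293 cells were transiently cotransfected (Genejammer) with wild-type dynamin and TRPML3 and imaged 24 h later. Cells on glass coverslips were loaded with 4 µM fura-2-AM in bath solution (mM: 138 NaCl, 6 KCl, 2 MgCl2, 2 CaCl2, 10 HEPES, 5.5 D-glucose; pH 7.4). Responses to activators were compared with control transfections.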

[14] = test system: cochlear hair cells; assay: Recording from acutely isolated cochlear hair cells; type: cell-based, rat; conditions: up-to 100 µM; in SBS, SN-2 also in ELS

Chain of danio rerio TRPN1 (Q7T1G6 1-1614): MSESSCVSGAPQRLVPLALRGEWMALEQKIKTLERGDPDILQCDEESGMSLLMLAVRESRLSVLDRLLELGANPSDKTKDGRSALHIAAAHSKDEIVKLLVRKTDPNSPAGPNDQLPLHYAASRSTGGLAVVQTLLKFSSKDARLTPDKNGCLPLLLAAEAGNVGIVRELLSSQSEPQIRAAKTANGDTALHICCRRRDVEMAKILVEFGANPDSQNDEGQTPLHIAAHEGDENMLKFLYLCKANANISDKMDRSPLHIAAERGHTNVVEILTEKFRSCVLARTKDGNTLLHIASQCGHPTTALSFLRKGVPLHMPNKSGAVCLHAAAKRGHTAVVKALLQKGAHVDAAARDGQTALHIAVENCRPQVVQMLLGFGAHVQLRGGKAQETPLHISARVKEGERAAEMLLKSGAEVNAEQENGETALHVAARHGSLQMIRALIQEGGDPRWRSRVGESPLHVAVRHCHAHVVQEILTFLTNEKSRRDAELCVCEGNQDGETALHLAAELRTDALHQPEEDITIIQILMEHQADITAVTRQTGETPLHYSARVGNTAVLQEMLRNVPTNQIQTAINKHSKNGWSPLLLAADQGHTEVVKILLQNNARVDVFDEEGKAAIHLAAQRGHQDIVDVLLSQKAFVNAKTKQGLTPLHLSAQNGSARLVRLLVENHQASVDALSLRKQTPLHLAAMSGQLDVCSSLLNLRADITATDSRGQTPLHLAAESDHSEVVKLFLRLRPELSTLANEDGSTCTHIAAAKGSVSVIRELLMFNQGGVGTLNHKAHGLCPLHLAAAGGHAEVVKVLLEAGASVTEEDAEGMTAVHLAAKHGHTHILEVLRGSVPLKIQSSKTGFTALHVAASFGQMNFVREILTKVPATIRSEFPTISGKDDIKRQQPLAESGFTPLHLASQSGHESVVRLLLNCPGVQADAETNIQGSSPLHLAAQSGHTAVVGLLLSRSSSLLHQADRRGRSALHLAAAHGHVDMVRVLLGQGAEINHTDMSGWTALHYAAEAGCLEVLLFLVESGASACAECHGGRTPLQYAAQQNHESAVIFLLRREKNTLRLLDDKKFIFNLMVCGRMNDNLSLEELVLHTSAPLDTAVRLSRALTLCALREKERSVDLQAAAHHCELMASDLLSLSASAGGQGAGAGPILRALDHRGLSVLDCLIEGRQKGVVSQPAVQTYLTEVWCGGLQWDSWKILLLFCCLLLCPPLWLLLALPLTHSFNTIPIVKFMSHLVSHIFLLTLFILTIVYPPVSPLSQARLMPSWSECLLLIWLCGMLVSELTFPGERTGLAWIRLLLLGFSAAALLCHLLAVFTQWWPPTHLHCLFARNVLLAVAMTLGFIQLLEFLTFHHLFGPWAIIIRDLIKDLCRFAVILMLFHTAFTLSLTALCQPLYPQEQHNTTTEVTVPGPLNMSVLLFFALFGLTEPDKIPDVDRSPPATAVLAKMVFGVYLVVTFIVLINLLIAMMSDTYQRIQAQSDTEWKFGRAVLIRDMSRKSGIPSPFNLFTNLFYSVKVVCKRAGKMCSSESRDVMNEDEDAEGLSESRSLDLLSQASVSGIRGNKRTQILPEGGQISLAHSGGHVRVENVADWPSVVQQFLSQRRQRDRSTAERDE
Chain of TRPML1(NC) (Q9GZU1 17-572 limits assumed): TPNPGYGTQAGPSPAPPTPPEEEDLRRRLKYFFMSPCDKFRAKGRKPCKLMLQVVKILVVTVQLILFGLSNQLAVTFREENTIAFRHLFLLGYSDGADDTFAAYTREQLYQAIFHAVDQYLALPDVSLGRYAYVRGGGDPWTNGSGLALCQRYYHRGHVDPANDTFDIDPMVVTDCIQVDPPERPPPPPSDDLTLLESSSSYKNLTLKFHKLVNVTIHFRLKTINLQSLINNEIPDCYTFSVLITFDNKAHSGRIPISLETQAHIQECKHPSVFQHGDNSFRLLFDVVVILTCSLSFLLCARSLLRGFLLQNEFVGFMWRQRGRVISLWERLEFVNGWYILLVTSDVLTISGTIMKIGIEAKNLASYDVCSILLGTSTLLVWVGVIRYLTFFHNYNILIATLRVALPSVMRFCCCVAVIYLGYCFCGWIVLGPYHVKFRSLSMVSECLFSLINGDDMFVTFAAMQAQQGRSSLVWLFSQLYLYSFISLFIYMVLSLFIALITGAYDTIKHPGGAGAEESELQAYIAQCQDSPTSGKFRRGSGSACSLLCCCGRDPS

Structure (SMILES) | Emax [1] [%] | EC50 [2] [µM] | Emax [2] [%] | ⊗F340/F380 (TRPML3) [3] | nA/pF (-80 mV) (TRPML3) [5] [nA/pF] | response in HEK293 cells expressing TRPML2 [6] | activity against TRPN1 [2] | TRPML3 activity in excised patches [9] | cell membrane permeability ([10]; inferred from intracellular infusion experiment) | response when wild type dynamin coexpressed with TRPML3 in HEK293 cells [13] | kinetics of intracellular calcium increase [3] | ⊗F340/F380 (Control) [4] | average current density relative to constitutively active TRPML3 A419P [5] | nA/pF (-80 mV) (Control) [7] [nA/pF] | activation of mutant TRPML1(NC) isoform [8] | response to intracellular application (infusion) ([10]; whole-cell, −80 mV) | calcium imaging response when TRPML1 was coexpressed with TRPML3 [11] | increase in current densities, compound + ELS vs ELS alone or compound in SBS [12] [fold] | TRPML3 channel activity in cochlear hair cells [14]
Cc1ccc(N2CCN(S(=O)(=O)N3CCCCC3)CC2)c(C)c1 [SF-41, 1-(2,4-dimethylphenyl)-4-piperidin-1-ylsulfonylpiperazine] | 138 ± 12 | > 29.9 | 12 ± 1 | 0.99 ±0.07 | −0.42 ±0.07 | elicited responses |  |  |  |  | much more rapid increase than the other compounds | 0.015 ±0.001 | Stronger responses |  |  |  |  |  | 
CC1=CC(C)(C)N(C(=O)CN2C(=O)c3ccccc3C2=O)c2ccccc21 [SF-51, 2-[2-oxo-2-(2,2,4-trimethylquinolin-1-yl)ethyl]isoindole-1,3-dione] | 175 ± 18 | > 29.9 | 47 ± 3 | 0.78 ±0.03 | −0.41 ±0.10 |  | significant activity against TRPN1 |  |  |  | slowest kinetics |  | Stronger responses | −0.016 ±0.008 |  |  |  |  | 
O=S(=O)(Nc1ccccc1N1CCCCC1)c1ccc(Cl)s1 [SF-22, 5-chloro-N-(2-piperidin-1-ylphenyl)thiophene-2-sulfonamide] | 156 ± 16 | > 29.9 | 1 | 1.00 ±0.07 | −0.24 ±0.06 |  |  | markedly increased TRPML3 activity | not cell permeable |  |  |  | comparable to average current densities obtained from cells expressing the constitutively active varitint-waddler mutant isoform A419P |  | able to activate this channel; also recorded: can be activated by compound SF-22 | did not elicit a response when infused into the cells | strong reduction of the calcium imaging responses |  | 
Cc1ccc(S(=O)(=O)Nc2ccccc2-c2ccccc2)cc1 [SF-24, 4-methyl-N-(2-phenylphenyl)benzenesulfonamide] | 86 ± 7 | > 29.9 | 2 | 0.51 ±0.05 | −0.02 ±0.01 |  |  |  |  | reduction in response |  | 0.016 ±0.023 |  |  |  |  |  | ≤ 10 | 
O=S(=O)(NC1CCCCC1N1CCOCC1)c1ccc(Cl)cc1 (stereo not shown) [SF-21, 4-chloro-N-(2-morpholin-4-ylcyclohexyl)benzenesulfonamide] | 200 ± 7 | 14.2 ± 2.03 | 61 ± 2 | 1.38 ±0.10 | −0.55 ±0.08 | elicited responses | significant activity against TRPN1 |  |  |  | much more rapid increase than the other compounds | 0.033 ±0.008 | Stronger responses |  |  |  | strong reduction of the calcium imaging responses |  | Neither compound at concentrations of up-to 100 µM, with or without endolymph-like extracellular solution, elicited TRPML3 channel activity
O=S(=O)(Nc1ccccc1N1CCOCC1)c1ccc(Cl)s1 [SF-23, 5-chloro-N-(2-morpholin-4-ylphenyl)thiophene-2-sulfonamide] | 174 ± 1 | > 29.9 | 1 ± 1 | 0.93 ±0.07 | −0.37 ±0.08 |  |  | markedly increased TRPML3 activity |  |  |  | 0.005 ±0.005 | comparable to average current densities obtained from cells expressing the constitutively active varitint-waddler mutant isoform A419P |  |  |  | strong reduction of the calcium imaging responses |  | 

Further lines, with some results ahead:

Emax [1] [%] | EC50 [2] [µM] | Emax [2] [%] | ⊗F340/F380 (TRPML3) [3] | nA/pF (-80 mV) (TRPML3) [5] [nA/pF] | response in HEK293 cells expressing TRPML2 [6] | activity against TRPN1 [2] | TRPML3 activity in excised patches [9] | cell membrane permeability ([10]; inferred from intracellular infusion experiment) | response when wild type dynamin coexpressed with TRPML3 in HEK293 cells [13] | Structure (SMILES) | kinetics of intracellular calcium increase [3] | ⊗F340/F380 (Control) [4] | average current density relative to constitutively active TRPML3 A419P [5] | nA/pF (-80 mV) (Control) [7] [nA/pF] | activation of mutant TRPML1(NC) isoform [8] | response to intracellular application (infusion) ([10]; whole-cell, −80 mV) | calcium imaging response when TRPML1 was coexpressed with TRPML3 [11] | increase in current densities, compound + ELS vs ELS alone or compound in SBS [12] [fold] | TRPML3 channel activity in cochlear hair cells [14]
138 ± 21 | > 29.9 | 1 | 0.62 ±0.05 |  | elicited responses |  |  |  |  | Cc1ccccc1S(=O)(=O)c1c(C)cc(C)n(C(C)C)c1=O [SF-81, 4,6-dimethyl-3-(2-methylphenyl)sulfonyl-1-propan-2 ylpyridin-2-one] |  |  | comparable to average current densities obtained from cells expressing the constitutively active varitint-waddler mutant isoform A419P |  |  |  |  |  | 
85 ± 8 | > 29.9 | 2 ± 1 | 0.75 ±0.06 | −0.08 ±0.02 |  |  |  |  |  | CCCC(=O)Oc1c(S(=O)(=O)c2ccc(C)cc2)c(C)nn1C(C)(C)C [SF-71, [2-tert-butyl-5-methyl-4-(4-methylphenyl)sulfonylpyrazol-3-yl] butanoate] |  |  |  | −0.012 ±0.006 |  |  |  |  | 

— article PMC2834294 (Chemistry & biology, 2010)
